Reference: ChEMBL document CHEMBL4052819 (2017)
≈ marks a conversion by molar mass, not a printed value. Calls of active or inactive are those of the source. The rule behind the calls is not given here. Non-standard residues stand in square brackets, D forms with d. Residues, ends and D or L forms follow the SMILES beside them. *: point of attachment. Cha = N[C@@H](CC1CCCCC1)C(=O)O; Octanoyl = CCCCCCCC(=O)*; Dab = NCC[C@H](N)C(=O)O

How the values were obtained:
Enterococcus faecium [1] = test: Bactericidal activity against Enterococcus faecium ATCC 19434; format: functional; settings: read-out: MBC99.9
How it was run: (§1)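 MBC from MIC plates at end point: 50 μL from each well with no visible growth plated on tryptic soy agar and counted. MBC taken as lowest concentration giving ≥99.9% fall in viable count relative to initial inoculum. Three independent experiments, one replicate each.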

Acinetobacter baumannii [2] = test: Antibacterial activity against Acinetobacter baumannii ATCC 19606 after 18 to 20 hrs by broth microdilution method; format: functional; settings: ATCC 19606 = CIP 70.34 = JCM 6841
Escherichia coli [3] = test: Antibacterial activity against Escherichia coli ATCC 25922 in presence of 100% serum after 6 hrs by broth microdilution method; format: functional; settings: ATCC 25922, 6 h
How it was run: (§2)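 Serum stability: compound added to 100% human serum at final 64 μg/mL, held at 37 °C, sampled at 0, 6, 12 and 24 h. […] Residual activity compared with untreated control.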

Klebsiella pneumoniae [4] = test: Antibacterial activity against Klebsiella pneumoniae ATCC 13883 after 18 to 20 hrs by broth microdilution method; format: functional
Staphylococcus aureus [5] = test: Antibacterial activity against Staphylococcus aureus ATCC 29213 after 18 to 20 hrs in presence of 95% serum by broth microdilution method; format: functional
How it was run: (§3)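 Same microdilution with human serum as medium: compound 2-fold diluted in 100% serum, mixed 1:1 with 90% serum holding ~1.5 × 10^5 CFU/mL, giving 95% serum and final 0.5–64 μg/mL. MIC read as no visible growth after incubation as for the broth test.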

Escherichia coli [6] = test: Antibacterial activity against Escherichia coli ATCC 25922 in presence of 100% serum after 12 hrs by broth microdilution method; format: functional; settings: ATCC 25922, 12 h; how it was run: as §2
Staphylococcus aureus [7] = test: Antibacterial activity against Staphylococcus aureus ATCC 29213 after 18 to 20 hrs by broth microdilution method; format: functional
How it was run: (§4)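 Broth microdilution in tryptic soy broth: 2-fold dilutions mixed 1:1 with ~1.5 × 10^5 CFU/mL inoculum, final 0.5–32 μg/mL; 37 °C, 18–20 h. MIC taken as lowest concentration giving no visible growth. At least three independent experiments, one replicate each.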

Escherichia coli [8] = test: Antibacterial activity against Escherichia coli ATCC 25922 in presence of 100% serum after 24 hrs by broth microdilution method; format: functional; settings: ATCC 25922, 24 h; how it was run: as §2
Escherichia coli [9] = test: Antibacterial activity against Escherichia coli ATCC 25922 in presence of 100% serum measured immediately post compound addition in serum by broth microdilution method; format: functional; how it was run: as §2
Escherichia coli [10] = test: Antibacterial activity against Escherichia coli ATCC 25922 after 18 to 20 hrs by broth microdilution method; format: functional; how it was run: as §4
Pseudomonas aeruginosa [11] = test: Antibacterial activity against Pseudomonas aeruginosa ATCC 27853 after 18 to 20 hrs by broth microdilution method; format: functional; how it was run: as §4
Staphylococcus aureus [12] = test: Bactericidal activity against Staphylococcus aureus ATCC 29213; format: functional; settings: read-out: MBC99.9; how it was run: as §1
Klebsiella pneumoniae [13] = test: Bactericidal activity against Klebsiella pneumoniae ATCC 13883; format: functional; settings: read-out: MBC99.9; how it was run: as §1
Pseudomonas aeruginosa [14] = test: Bactericidal activity against Pseudomonas aeruginosa ATCC 27853; format: functional; settings: read-out: MBC99.9; how it was run: as §1
Staphylococcus aureus [15] = test: Antibacterial activity against methicillin-resistant Staphylococcus aureus ATCC 43300 after 18 to 20 hrs by broth microdilution method; format: functional
How it was run: (§5)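 Broth microdilution in tryptic soy broth: 2-fold dilutions mixed 1:1 with ~1.5 × 10^5 CFU/mL bacterial suspension in TSB, final 0.5–32 μg/mL, 37 °C for 18–20 h. MIC = lowest concentration with no visible growth. At least three independent experiments, one replicate each.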

Staphylococcus aureus [16] = test: Bactericidal activity against methicillin-resistant Staphylococcus aureus ATCC 43300; format: functional; settings: read-out: MBC99.9
How it was run: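 MBC taken at the end of the MIC test: 50 μL from each well without visible growth plated on tryptic soy agar. MBC = lowest concentration giving ≥99.9% reduction in viable cells relative to the initial inoculum. Three independent experiments, one replicate each.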

Escherichia coli [17] = test: Bactericidal activity against Escherichia coli ATCC 25922; format: functional; settings: read-out: MBC99.9; how it was run: as §1
Pseudomonas aeruginosa [18] = test: Bactericidal activity against Pseudomonas aeruginosa ATCC 27853 after 60 mins in presence of LPS; format: functional
How it was run: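 P. aeruginosa at ~10^6 CFU/mL in TSB with E. coli O111:B4 LPS (final 10, 25, 50 or 100 μg/mL), then compound at final 16 μg/mL. Incubated 37 °C, 200 rpm, 60 min; survivors counted on TSA. Three independent experiments, one replicate each.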

Escherichia coli [19] = test: Antibacterial activity against Escherichia coli ATCC 25922 after 18 to 20 hrs in presence of 95% serum by broth microdilution method; format: functional; how it was run: as §3
Enterococcus faecium [20] = test: Antibacterial activity against Enterococcus faecium ATCC 19434 after 18 to 20 hrs by broth microdilution method; format: functional; how it was run: as §4
Acinetobacter baumannii [21] = test: Bactericidal activity against Acinetobacter baumannii ATCC 19606; format: functional; settings: ATCC 19606 = CIP 70.34 = JCM 6841, read-out: MBC99.9; how it was run: as §1
Escherichia coli [22] = test: Antibacterial activity against polymyxin-resistant Escherichia coli UAMS-ECPR1 after 18 to 20 hrs by broth microdilution method; format: functional; how it was run: as §5
Escherichia coli [23] = test: Antibacterial activity against polymyxin-resistant Escherichia coli AR 0494 expressing mcr1 after 18 to 20 hrs by broth microdilution method; format: functional; how it was run: as §5
Klebsiella pneumoniae [24] = test: Antibacterial activity against polymyxin-resistant Klebsiella pneumoniae UAMS-KPPR1 after 18 to 20 hrs by broth microdilution method; format: functional
Klebsiella pneumoniae [25] = test: Antibacterial activity against polymyxin-resistant Klebsiella pneumoniae UAMS-KPPR3 after 18 to 20 hrs by broth microdilution method; format: functional
Escherichia coli [26] = test: Antibacterial activity against polymyxin-resistant Escherichia coli UAMS-ECPR2 after 18 to 20 hrs by broth microdilution method; format: functional; how it was run: as §5
Acinetobacter baumannii [27] = test: Potentiation of ampicillin-mediated antibacterial activity against Acinetobacter baumannii ATCC 19606 assessed as decrease in ampicillin MIC at 4 ug/ml by checkerboard method relative to control; format: functional, ATCC 19606 = CIP 70.34 = JCM 6841
Klebsiella pneumoniae [28] = test: Potentiation of vancomycin-mediated antibacterial activity against Klebsiella pneumoniae ATCC 13883 assessed as decrease in vancomycin MIC at 4 ug/ml by checkerboard method relative to control; format: functional
Klebsiella pneumoniae [29] = test: Potentiation of ampicillin-mediated antibacterial activity against Klebsiella pneumoniae ATCC 13883 assessed as decrease in ampicillin MIC at 4 ug/ml by checkerboard method relative to control; format: functional
Acinetobacter baumannii [30] = test: Potentiation of erythromycin-mediated antibacterial activity against Acinetobacter baumannii ATCC 19606 assessed as decrease in erythromycin MIC at 4 ug/ml by checkerboard method relative to control; format: functional, ATCC 19606 = CIP 70.34 = JCM 6841
Acinetobacter baumannii [31] = test: Potentiation of vancomycin-mediated antibacterial activity against Acinetobacter baumannii ATCC 19606 assessed as decrease in vancomycin MIC at 4 ug/ml by checkerboard method relative to control; format: functional, ATCC 19606 = CIP 70.34 = JCM 6841
Acinetobacter baumannii [32] = test: Potentiation of rifampicin-mediated antibacterial activity against Acinetobacter baumannii ATCC 19606 assessed as rifampicin MIC at 2 ug/ml by checkerboard method (reference value: 16 ug/ml); format: functional; settings: ATCC 19606 = CIP 70.34 = JCM 6841
Klebsiella pneumoniae [33] = test: Potentiation of erythromycin-mediated antibacterial activity against Klebsiella pneumoniae ATCC 13883 assessed as decrease in erythromycin MIC at 4 ug/ml by checkerboard method relative to control; format: functional
Klebsiella pneumoniae [34] = test: Potentiation of clarithromycin-mediated antibacterial activity against Klebsiella pneumoniae ATCC 13883 assessed as decrease in clarithromycin MIC at 4 ug/ml by checkerboard method relative to control; format: functional
Klebsiella pneumoniae [35] = test: Potentiation of rifampicin-mediated antibacterial activity against Klebsiella pneumoniae ATCC 13883 assessed as rifampicin MIC at 2 ug/ml by checkerboard method (reference value: 16 ug/ml); format: functional
Acinetobacter baumannii [36] = test: Potentiation of rifampicin-mediated antibacterial activity against Acinetobacter baumannii ATCC 19606 assessed as decrease in rifampicin MIC at 4 ug/ml by checkerboard method relative to control; format: functional, ATCC 19606 = CIP 70.34 = JCM 6841
Klebsiella pneumoniae [37] = test: Potentiation of rifampicin-mediated antibacterial activity against Klebsiella pneumoniae ATCC 13883 assessed as decrease in rifampicin MIC at 2 ug/ml by checkerboard method relative to control; format: functional
Acinetobacter baumannii [38] = test: Potentiation of clarithromycin-mediated antibacterial activity against Acinetobacter baumannii ATCC 19606 assessed as decrease in clarithromycin MIC at 4 ug/ml by checkerboard method relative to control; format: functional, ATCC 19606 = CIP 70.34 = JCM 6841
Staphylococcus aureus [39] = test: Antibiofilm activity against methicillin-resistant Staphylococcus aureus LAC established catheter-associated biofilm model at 20 times MIC after 72 hrs relative to control; format: functional

Compound	MIC (Acinetobacter baumannii [2])	MIC (Escherichia coli [3])	MIC (Klebsiella pneumoniae [4])	MIC (Staphylococcus aureus [5])	MIC (Escherichia coli [6])	MIC (Staphylococcus aureus [7])	MIC (Escherichia coli [8])	MIC (Escherichia coli [9])	MIC (Escherichia coli [10])	MIC (Pseudomonas aeruginosa [11])	MBC (Pseudomonas aeruginosa [14])	MIC (Staphylococcus aureus [15])	MIC (Escherichia coli [19])	MIC (Enterococcus faecium [20])	further results
CCCCCCCC(=O)N[C@@H](CCN)C(=O)N[C@H](C(=O)N[C@@H](CCN)C(=O)N[C@H](Cc1ccccc1)C(=O)N[C@@H](CC(C)C)C(=O)N[C@@H](CCN)C(=O)N[C@@H](C(=O)N[C@@H](CC(C)C)C(=O)N[C@@H](CO)C(N)=O)C(C)C)[C@@H](C)CC (Octanoyl-[Dab]I[Dab][dF]L[Dab][dV]LS-NH2)	16 µg/mL (≈ 14.3 µM)	8 µg/mL	8 to 16 µg/mL (≈ 7.17 to 14.3 µM)	16 to 32 µg/mL	8 µg/mL	8 to 16 µg/mL (≈ 7.17 to 14.3 µM)	8 µg/mL	8 µg/mL	2 to 4 µg/mL (≈ 1.79 to 3.58 µM)	2 µg/mL (≈ 1.79 µM)	8 to 16 µg/mL (≈ 7.17 to 14.3 µM)	8 to 16 µg/mL (≈ 7.17 to 14.3 µM)	8 µg/mL	16 µg/mL (≈ 14.3 µM)	MBC (Enterococcus faecium [1]): 16 to 32 µg/mL (≈ 14.3 to 28.7 µM); MBC (Staphylococcus aureus [12]): 16 µg/mL (≈ 14.3 µM); MBC (Klebsiella pneumoniae [13]): 8 to 16 µg/mL (≈ 7.17 to 14.3 µM); MBC (Staphylococcus aureus [16]): 8 to 32 µg/mL (≈ 7.17 to 28.7 µM); MBC (Escherichia coli [17]): 16 µg/mL (≈ 14.3 µM); Activity (Pseudomonas aeruginosa [18]): inactive; MBC (Acinetobacter baumannii [21]): 16 to 32 µg/mL (≈ 14.3 to 28.7 µM)
POLYMYXIN B	–	–	–	–	–	–	–	–	–	–	–	–	–	–	MIC (Escherichia coli [22]): 32 µg/mL; MIC (Escherichia coli [23]): 2 to 8 µg/mL; MIC (Klebsiella pneumoniae [24]): > 32 µg/mL; MIC (Klebsiella pneumoniae [25]): > 32 µg/mL; MIC (Escherichia coli [26]): 32 µg/mL
CC[C@H](C)[C@H](NC(=O)[C@H](CCN)NC(=O)[C@@H](N)CC1CCCCC1)C(=O)N[C@@H](CCN)C(=O)N[C@H](Cc1ccccc1)C(=O)N[C@@H](CC(C)C)C(=O)N[C@@H](CCN)C(=O)N[C@@H](C(=O)N[C@@H](CC(C)C)C(=O)N[C@@H](CO)C(N)=O)C(C)C (H-[Cha][Dab]I[Dab][dF]L[Dab][dV]LS-NH2)	≥ 32 µg/mL	> 32 µg/mL	32 µg/mL (≈ 28 µM)	> 64 µg/mL	> 32 µg/mL	> 32 µg/mL	> 32 µg/mL	1 to 2 µg/mL	4 to 8 µg/mL (≈ 3.5 to 7 µM)	2 to 8 µg/mL (≈ 1.75 to 7 µM)	16 to 32 µg/mL (≈ 14 to 28 µM)	32 µg/mL (≈ 28 µM)	2 µg/mL	> 32 µg/mL	fold change (FC) (Acinetobacter baumannii [27]): 2 - 4; fold change (FC) (Klebsiella pneumoniae [28]): 1; fold change (FC) (Klebsiella pneumoniae [29]): 1; fold change (FC) (Acinetobacter baumannii [30]): 64; fold change (FC) (Acinetobacter baumannii [31]): 32 - 64; MIC (Acinetobacter baumannii [32]): 0.0039 to 0.0078 µg/mL; fold change (FC) (Klebsiella pneumoniae [33]): 512; fold change (FC) (Klebsiella pneumoniae [34]): 2048 - 4096; MIC (Klebsiella pneumoniae [35]): 0.0039 µg/mL; fold change (FC) (Acinetobacter baumannii [36]): 4096; fold change (FC) (Klebsiella pneumoniae [37]): >=8192; fold change (FC) (Acinetobacter baumannii [38]): 2048
CCO/N=C(\C(=O)N[C@@H]1C(=O)N2C(C(=O)[O-])=C(Sc3nc(-c4cc[n+](C)cc4)cs3)CS[C@H]12)c1nsc(NP(=O)(O)O)n1	–	–	–	–	–	–	–	–	–	–	–	–	–	–	Activity (Staphylococcus aureus [39]): inactive
